From ChEMBL document CHEMBL1156610, “Synthesis, biological evaluation, and molecular modeling studies of methylene imidazole substituted biaryls as inhibitors of human 17alpha-hydroxylase-17,20-lyase (CYP17)--part II: Core rigidification and influence of substituents at the methylene bridge” (Bioorg Med Chem, 2008)
Each block holds one molecule with its values, some of them ahead of it.

Legend:
[1] = biological target: T1, Steroid 17-alpha-hydroxylase/17,20 lyase (Homo sapiens, UniProt P05093); assay: Inhibition of human CYP17 expressed in Escherichia coli coexpressed with cytochrome P450 reductase
T1 sequence (P05093 whole entry): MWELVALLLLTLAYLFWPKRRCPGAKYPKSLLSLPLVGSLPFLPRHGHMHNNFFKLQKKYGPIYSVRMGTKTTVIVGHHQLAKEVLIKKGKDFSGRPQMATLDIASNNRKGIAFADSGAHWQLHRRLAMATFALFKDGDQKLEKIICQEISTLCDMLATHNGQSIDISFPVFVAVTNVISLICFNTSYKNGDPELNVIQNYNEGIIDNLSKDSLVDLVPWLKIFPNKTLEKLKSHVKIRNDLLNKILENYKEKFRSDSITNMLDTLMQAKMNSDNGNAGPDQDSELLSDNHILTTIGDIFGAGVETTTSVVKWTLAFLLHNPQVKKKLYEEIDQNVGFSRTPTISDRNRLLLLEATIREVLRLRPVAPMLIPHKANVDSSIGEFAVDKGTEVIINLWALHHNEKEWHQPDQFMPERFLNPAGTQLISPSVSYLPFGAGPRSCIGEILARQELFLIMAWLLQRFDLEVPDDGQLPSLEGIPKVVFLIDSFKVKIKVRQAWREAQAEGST
Summary of the method: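 Enzyme source: 50,000g sediment from homogenized E. coli coexpressing human CYP17 and cytochrome P450 reductase. Substrate progesterone (25 µM as printed), NADPH cofactor.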

Rattus norvegicus [2] = assay: Reduction in plasma testosterone level in Wistar rat at 50 mg/kg, po after 1 hr; type: functional; design: scale not given: the % may be the effect or the level left
CYP2D6 = CYP2D6 (Homo sapiens, UniProt P10635); assay: Inhibition of hepatic CYP2D6 expressed in insect microsomes at 1 uM; type: ADME, Microsome
CYP2D6, sequence (P10635 whole entry): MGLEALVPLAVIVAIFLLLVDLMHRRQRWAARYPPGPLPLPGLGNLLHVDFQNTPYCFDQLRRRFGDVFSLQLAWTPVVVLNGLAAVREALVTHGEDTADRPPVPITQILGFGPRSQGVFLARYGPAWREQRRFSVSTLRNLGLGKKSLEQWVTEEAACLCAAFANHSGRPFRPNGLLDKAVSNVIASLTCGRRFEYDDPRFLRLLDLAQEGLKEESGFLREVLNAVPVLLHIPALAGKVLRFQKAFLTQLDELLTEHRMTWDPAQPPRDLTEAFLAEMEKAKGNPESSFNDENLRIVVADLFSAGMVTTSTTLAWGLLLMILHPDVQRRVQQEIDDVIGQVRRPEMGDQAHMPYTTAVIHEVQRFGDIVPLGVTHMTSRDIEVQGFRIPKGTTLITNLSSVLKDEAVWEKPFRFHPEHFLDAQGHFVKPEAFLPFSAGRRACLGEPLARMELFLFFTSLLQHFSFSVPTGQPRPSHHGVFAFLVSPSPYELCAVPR
Summary of the method: (§1)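 Recombinant human enzymes from baculovirus-infected insect cell microsomes, run per supplier protocol. Test concentration 1 µM; values are means of at least three independent tests, standard deviations under 5%.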

CYP3A4 = CYP3A4 (Homo sapiens, UniProt P08684); assay: Inhibition of hepatic CYP3A4 expressed in insect microsomes at 1 uM; type: ADME, Microsome; summary of the method: as §1
CYP3A4, sequence (P08684 whole entry): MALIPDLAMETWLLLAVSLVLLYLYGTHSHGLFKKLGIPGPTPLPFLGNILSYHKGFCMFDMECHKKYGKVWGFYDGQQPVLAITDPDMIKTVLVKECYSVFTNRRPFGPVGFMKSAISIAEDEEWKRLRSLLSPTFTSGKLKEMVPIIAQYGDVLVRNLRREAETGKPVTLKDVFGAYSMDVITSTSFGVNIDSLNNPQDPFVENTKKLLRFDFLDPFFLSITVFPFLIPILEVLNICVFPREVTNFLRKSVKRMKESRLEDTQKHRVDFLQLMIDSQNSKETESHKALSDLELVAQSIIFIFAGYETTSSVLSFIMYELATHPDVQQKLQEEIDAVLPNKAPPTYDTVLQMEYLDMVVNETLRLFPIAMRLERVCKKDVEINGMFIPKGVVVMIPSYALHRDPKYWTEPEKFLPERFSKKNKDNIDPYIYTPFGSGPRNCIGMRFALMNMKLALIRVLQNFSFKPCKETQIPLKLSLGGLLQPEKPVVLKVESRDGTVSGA

CYP11B1 = biological target: T2, CYP11B1 (Homo sapiens, UniProt P15538); assay: Inhibition of human CYP11B1 at 0.2 uM using [4-14C]-11-dexycorticosterone as a substrate; settings: probe [4-14C]-11-dexycorticosterone
T2 sequence (P15538 whole entry): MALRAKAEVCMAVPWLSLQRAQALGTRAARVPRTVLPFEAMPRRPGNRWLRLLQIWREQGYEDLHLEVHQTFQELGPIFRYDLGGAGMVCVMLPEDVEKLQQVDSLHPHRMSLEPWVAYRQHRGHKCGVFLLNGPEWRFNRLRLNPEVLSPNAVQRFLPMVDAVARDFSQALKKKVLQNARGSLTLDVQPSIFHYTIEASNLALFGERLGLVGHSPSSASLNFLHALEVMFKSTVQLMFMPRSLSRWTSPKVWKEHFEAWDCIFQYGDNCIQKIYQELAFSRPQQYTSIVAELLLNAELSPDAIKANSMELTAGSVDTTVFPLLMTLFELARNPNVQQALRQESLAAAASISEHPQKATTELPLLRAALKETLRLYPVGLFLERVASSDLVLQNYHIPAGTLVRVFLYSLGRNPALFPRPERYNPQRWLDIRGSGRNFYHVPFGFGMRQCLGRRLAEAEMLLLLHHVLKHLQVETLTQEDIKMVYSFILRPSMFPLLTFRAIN
Summary of the method: (§2)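 V79MZh cells expressing human CYP11B1 or CYP11B2, incubated with [4-14C]-11-deoxycorticosterone as substrate; inhibitors tested at 0.2 µM.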

Rattus norvegicus [3] = assay: Reduction in plasma testosterone level in Wistar rat at 50 mg/kg, po after 2 hrs; type: functional; design: scale not given: the % may be the effect or the level left
[4] = Cmax in Wistar rat at 50 mg/kg, po; type: ADME, organism-based; design: dose 50 mg/kg, route oral; settings: in vivo
Summary of the method: (§3)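 Male Wistar rats dosed orally at 50 mg/kg, or as acetate at 56 mg/kg (equivalent to 50 mg/kg parent). Plasma drug levels by LC–MS; non-compartmental analysis on mean plasma concentration–time data, values below detection limit set to zero. AUC, Cmax, tmax, terminal t1/2 and intrinsic hepatic clearance derived.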

Rattus norvegicus [5] = assay: Reduction in plasma testosterone level in Wistar rat at 50 mg/kg, po after 8 hrs; type: functional; design: scale not given: the % may be the effect or the level left
[6] = Tmax in Wistar rat at 50 mg/kg, po; type: ADME, organism-based; design: dose 50 mg/kg, route oral; settings: in vivo; summary of the method: as §3
[7] = AUC (0 to infinity) in Wistar rat at 50 mg/kg, po; type: ADME, organism-based; design: time infinity, dose 50 mg/kg, route oral; settings: plasma; summary of the method: as §3
CYP2B6 = biological target: T3, CYP2B6 (Homo sapiens, UniProt P20813); assay: Inhibition of hepatic CYP2B6 expressed in insect microsomes at 1 uM; type: ADME, Microsome; summary of the method: as §1
T3 sequence (P20813 whole entry): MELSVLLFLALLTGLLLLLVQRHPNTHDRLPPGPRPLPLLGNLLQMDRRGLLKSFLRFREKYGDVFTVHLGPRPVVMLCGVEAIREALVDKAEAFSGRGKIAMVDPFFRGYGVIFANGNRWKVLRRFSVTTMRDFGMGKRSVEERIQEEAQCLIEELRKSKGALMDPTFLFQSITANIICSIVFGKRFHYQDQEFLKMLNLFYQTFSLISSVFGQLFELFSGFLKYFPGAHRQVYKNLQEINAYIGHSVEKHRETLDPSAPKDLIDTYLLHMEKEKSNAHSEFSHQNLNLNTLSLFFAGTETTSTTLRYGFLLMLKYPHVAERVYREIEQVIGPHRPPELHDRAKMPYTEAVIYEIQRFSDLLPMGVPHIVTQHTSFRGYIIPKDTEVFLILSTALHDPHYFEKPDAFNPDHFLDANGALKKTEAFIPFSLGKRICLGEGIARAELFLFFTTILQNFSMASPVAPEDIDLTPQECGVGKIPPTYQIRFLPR

[8] = Terminal half life in Wistar rat at 50 mg/kg, po; type: ADME, organism-based; design: dose 50 mg/kg, route oral; settings: in vivo; summary of the method: as §3
Rattus norvegicus [9] = assay: Reduction in plasma testosterone level in Wistar rat at 50 mg/kg, po after 6 hrs; type: functional; design: scale not given: the % may be the effect or the level left
CYP11B2 = biological target: T4, CYP11B2 (Homo sapiens, UniProt P19099); assay: Inhibition of human CYP11B2 at 0.2 uM using [4-14C]-11-dexycorticosterone as a substrate; settings: probe [4-14C]-11-dexycorticosterone; summary of the method: as §2
T4 sequence (P19099 whole entry): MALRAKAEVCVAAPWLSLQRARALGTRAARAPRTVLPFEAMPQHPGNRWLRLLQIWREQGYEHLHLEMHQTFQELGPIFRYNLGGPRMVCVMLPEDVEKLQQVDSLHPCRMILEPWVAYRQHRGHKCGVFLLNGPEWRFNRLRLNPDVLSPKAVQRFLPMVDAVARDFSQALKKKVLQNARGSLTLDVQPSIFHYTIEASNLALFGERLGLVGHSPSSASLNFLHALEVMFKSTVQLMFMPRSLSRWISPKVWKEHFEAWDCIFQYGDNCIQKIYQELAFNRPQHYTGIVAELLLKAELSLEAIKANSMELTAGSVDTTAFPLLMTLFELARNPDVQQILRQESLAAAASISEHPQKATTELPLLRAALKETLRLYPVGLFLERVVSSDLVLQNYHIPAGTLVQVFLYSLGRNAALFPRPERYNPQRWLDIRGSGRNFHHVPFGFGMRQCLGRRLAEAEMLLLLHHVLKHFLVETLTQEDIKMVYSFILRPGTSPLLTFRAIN

Rattus norvegicus [10] = assay: Intrinsic clearance in Wistar rat at 50 mg/kg, po; type: ADME, organism-based; design: dose 50 mg/kg, route oral; settings: in vivo; summary of the method: as §3
Rattus norvegicus [11] = assay: Reduction in plasma testosterone level in Wistar rat at 50 mg/kg, po after 24 hrs; type: functional; design: Activity: scale not given: the % may be the effect or the level left
CYP1A2 = biological target: T5, CYP1A2 (Homo sapiens, UniProt P05177); assay: Inhibition of hepatic CYP1A2 expressed in insect microsomes at 1 uM; type: ADME, Microsome; summary of the method: as §1
T5 sequence (P05177 whole entry): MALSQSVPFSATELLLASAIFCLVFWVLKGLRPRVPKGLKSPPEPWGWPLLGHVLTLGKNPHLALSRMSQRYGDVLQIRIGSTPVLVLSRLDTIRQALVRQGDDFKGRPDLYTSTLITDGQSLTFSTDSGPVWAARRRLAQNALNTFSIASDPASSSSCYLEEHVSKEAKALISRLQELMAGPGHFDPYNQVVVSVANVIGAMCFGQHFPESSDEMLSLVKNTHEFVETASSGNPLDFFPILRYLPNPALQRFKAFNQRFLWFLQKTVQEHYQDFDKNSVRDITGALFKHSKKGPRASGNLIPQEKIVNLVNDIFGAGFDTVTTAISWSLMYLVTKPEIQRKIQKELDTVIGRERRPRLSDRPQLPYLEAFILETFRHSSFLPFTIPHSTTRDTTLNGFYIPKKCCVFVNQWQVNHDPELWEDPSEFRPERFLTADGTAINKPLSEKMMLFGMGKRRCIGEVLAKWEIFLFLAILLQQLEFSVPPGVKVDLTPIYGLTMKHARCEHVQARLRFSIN

Rattus norvegicus [12] = assay: Reduction in plasma testosterone level in Wistar rat at 50 mg/kg, po after 4 hrs; type: functional; design: scale not given: the % may be the effect or the level left
Rattus norvegicus [13] = assay: Intrinsic clearance in Wistar rat at 56 mg/kg, po; type: ADME, organism-based; design: dose 56 mg/kg, route oral; settings: in vivo; summary of the method: as §3

IC50 [1]: 910 nM
SMILES: CC(c1ccc(-c2ccccc2)cc1)n1ccnc1 (stereo not drawn)

inhibition at 1 µM (CYP2D6): 54%
inhibition at 1 µM (CYP3A4): 88%
inhibition at 0.2 µM (CYP11B1): 66%
Cmax [4]: 3290 ng/mL
IC50 [1]: 345 nM
Tmax [6]: 6 h
AUC(0-inf) [7]: 70700 ng·h/mL
inhibition at 1 µM (CYP2B6): 46%
half-life [8]: 10 h
inhibition at 0.2 µM (CYP11B2): 66%
CL (Rattus norvegicus [10]): 12 mL/min/kg
inhibition at 1 µM (CYP1A2): 97%
SMILES: CCC(c1ccc(-c2ccc(F)cc2)cc1)n1ccnc1 (stereo not drawn)
Activity (Rattus norvegicus [2]): 16.5%
Activity (Rattus norvegicus [3]): 11.7%
Activity (Rattus norvegicus [5]): 13.4%
Activity (Rattus norvegicus [9]): 13.9%
Activity (Rattus norvegicus [11]): 36.7%
Activity (Rattus norvegicus [12]): 13.9%

IC50 [1]: 450 nM
SMILES: CCC(c1ccc(-c2ccccc2)cc1)n1ccnc1 (stereo not drawn)

inhibition at 1 µM (CYP2D6): 32%
inhibition at 1 µM (CYP3A4): 86%
IC50 [1]: 756 nM
inhibition at 1 µM (CYP2B6): 34%
inhibition at 1 µM (CYP1A2): 96%
SMILES: Fc1ccc(-c2ccc(C(CCCl)n3ccnc3)cc2)cc1 (stereo not drawn)

IC50 [1]: > 5000 nM
SMILES: CCC(c1ccc(-c2ccc(C)cc2)cc1)n1ccnc1 (stereo not drawn)

IC50 [1]: > 5000 nM
SMILES: CCC(c1ccc(-c2ccc(N(CC)CC)cc2)cc1)n1ccnc1 (stereo not drawn)

IC50 [1]: 460 nM
SMILES: CC(C)(C)C(c1ccc(-c2ccccc2)cc1)n1ccnc1 (stereo not drawn)

IC50 [1]: 300 nM
SMILES: CCCCC(c1ccc(-c2ccccc2)cc1)n1ccnc1 (stereo not drawn)

Continued, molecule first:

SMILES: C=CC(c1ccc(-c2ccc(F)cc2)cc1)n1ccnc1 (stereo not drawn)
IC50 [1]: > 5000 nM

SMILES: FC(F)(F)c1ccc(-c2ccc(Cn3ccnc3)cc2)cc1
IC50 [1]: > 5000 nM

SMILES: CCC(c1ccc(-c2ccc(OC(F)(F)F)cc2)cc1)n1ccnc1 (stereo not drawn)
IC50 [1]: > 5000 nM

SMILES: CC(c1ccc(-c2ccc(F)cc2)cc1)n1ccnc1 (stereo not drawn)
IC50 [1]: 1100 nM

SMILES: CC(c1ccc2c(c1)[nH]c1ccccc12)n1ccnc1 (stereo not drawn)
inhibition at 1 µM (CYP3A4): 88%
IC50 [1]: 282 nM
inhibition at 1 µM (CYP1A2): 99%

SMILES: C[C@]12CC[C@H](O)CC1=CC[C@@H]1[C@@H]2CC[C@]2(C)C(c3cccnc3)=CC[C@@H]12 [ABIRATERONE]
inhibition at 1 µM (CYP3A4): 27%

SMILES: CCC(c1ccc(-c2ccc(NC(=O)OC(C)(C)C)cc2)cc1)n1ccnc1 (stereo not drawn)
inhibition at 1 µM (CYP3A4): 52%
IC50 [1]: 1700 nM

SMILES: c1ccc(-c2ccc(C(c3ccccc3)n3ccnc3)cc2)cc1 (stereo not drawn) [BIFONAZOLE]
IC50 [1]: 790 nM

SMILES: CCC(c1ccc(-c2ccc(N3CCOCC3)cc2)cc1)n1ccnc1 (stereo not drawn)
IC50 [1]: 2200 nM

SMILES: CC(=O)O[C@H]1CC[C@@]2(C)C(=CC[C@@H]3[C@@H]2CC[C@]2(C)C(c4cccnc4)=CC[C@@H]32)C1 [ABIRATERONE ACETATE]
Activity (Rattus norvegicus [2]): 92.5%
Activity (Rattus norvegicus [3]): 44%
Activity (Rattus norvegicus [5]): 35.6%
Activity (Rattus norvegicus [9]): 43.3%
relative plasma testosterone level (Rattus norvegicus [11]): 476%
CL (Rattus norvegicus [13]): 187 mL/min/kg
Activity (Rattus norvegicus [12]): 43.5%

SMILES: CC(c1ccc2c(c1)Cc1cc(O)ccc1-2)n1ccnc1 (stereo not drawn)
inhibition at 1 µM (CYP3A4): 89%
inhibition at 0.2 µM (CYP11B1): 96%
IC50 [1]: 99 nM
inhibition at 0.2 µM (CYP11B2): 98%
inhibition at 1 µM (CYP1A2): 93%
